Measurements from different studies.
Each line is one published result; the experiments were not run side by side.
Cell line: HeLa
Effect on: cell growth or viability

COc1cc(C)c(-c2c(C)cc(OC)c3c(=O)cc(-c4ccccc4)oc23)c2oc(-c3ccccc3)cc(=O)c12 — IC50 (MTT; 48 h): 11.8 µM
CC1(C)SC2C(NC(=O)C(NC(=O)C3=C(O)C(Cc4ccsc4)NC3=O)c3ccccc3)C(=O)N2C1C(=O)O (centres unmarked) — IC50 (ATP luminescence; 48 h): 58.9 µg/mL
COC(=O)CN=c1scc(-c2ccccc2)n1-c1ccccc1OC — IC50 (MTT; 72 h): 2.97 µM
COc1cc(OC)cc(C(=O)c2cc3c(-c4ccccc4)c(OC)ccc3o2)c1 — IC50: > 50 µM
c1cnc2c(c1)ccc1cccnc12 — IC50 (MTT; 48 h): > 50 µM
O=C(O)CN1c2ccccc2Sc2ccccc21 — IC50 (MTS): 13.2 µM
CC1(C)[C@@H](O)CC[C@]2(C)[C@H]3C(=O)C=C4[C@@H]5C[C@@](C)(C(=O)O)CC[C@]5(C)CC[C@@]4(C)[C@]3(C)CC[C@@H]12 — IC50 (MTT; 48 h): 17.3 µM
CC1CS(=O)(=O)CCN1/N=C/c1ccc([N+](=O)[O-])o1 (centres unmarked) — IC50: 43 µM
C=CCC[C@@H]1NC(=O)[C@H]2CCCN2C(=O)[C@H](Cc2ccccc2)NC(=O)C(C)(C)NC1=O — IC50 (XTT): > 100 µM
CC1(C)SC2C(NC(=O)C(NC(=O)C3=C(O)C(Cc4ccccc4)NC3=O)c3ccccc3)C(=O)N2C1C(=O)O (centres unmarked) — IC50 (ATP luminescence; 48 h): 122 µg/mL
Clc1ccnc2c1ccc1c(Cl)ccnc12 — IC50 (MTT; 48 h): > 50 µM
NCCOc1cc(C(=O)Nc2cc(OCCN3CCCC3)c3ccccc3n2)nc(C(=O)Nc2cc(OCCN3CCCC3)c3ccccc3n2)c1 — IC50 (ATP luminescence; 72 h): 0.3 µM
C[C@@H](O)C(=O)CCCCCCC(=O)Nc1ccccc1 — IC50 (XTT): > 50 µM
O=c1[nH]cc(F)c(=O)[nH]1 — IC50 (72 h): 0.54 µM
CCOc1cc(OCC)cc(C(=O)O[C@@H]2CN3Cc4c(cc5c(c4OC)OCO5)[C@@]24C=C[C@H](OC)C[C@@H]34)c1 — IC50 (WST-1; 48 h): 5 µM
COc1cc(OC)c2c(=O)cc(-c3ccccc3)oc2c1 — IC50 (MTT; 48 h): 73.7 µM
O=C(Nc1cc(OCCN2CCCC2)c2ccccc2n1)c1cc(OCc2ccc(F)cc2)cc(C(=O)Nc2cc(OCCN3CCCC3)c3ccccc3n2)n1 — IC50 (ATP luminescence; 72 h): 13 µM
Cc1ccc2c(Cl)cc(Cl)c(O)c2n1 — IC50 (MTT; 48 h): > 100 µM
COC1=C2C[C@@H](C)C[C@H](OC)[C@H](O)[C@@H](C)/C=C(\C)[C@H](OC(N)=O)[C@@H](OC)/C=C\C=C(/C)C(=O)NC(=CC1=O)C2=O — IC50 (MTT): 0.651 µM
COc1cc(OC)c2c(=O)cc(-c3ccccc3Br)oc2c1 — IC50 (MTT; 48 h): > 100 µM
C(C#CC1CC1)#CC1CC1 — IC50 (MTT; 24 h): 14.5 µg/mL
NCCCOc1cc(NC(=O)c2cc(Cl)cc(C(=O)Nc3cc(OCCCN)c4ccccc4n3)n2)nc2ccccc12 — IC50 (ATP luminescence; 72 h): 0.7 µM
CC1(C)SC2C(NC(=O)C(NC(=O)C3=C(O)C(Cc4ccc([N+](=O)[O-])cc4)NC3=O)c3ccccc3)C(=O)N2C1C(=O)O (centres unmarked) — IC50 (ATP luminescence; 48 h): 133 µg/mL
OCCCC#CC#CCCCO — IC50 (MTT; 24 h): 39.3 µg/mL
CC1(C)SC2C(NC(=O)C(NC(=O)C3=C(O)C4(CC4)NC3=O)c3ccccc3)C(=O)N2C1C(=O)O (centres unmarked) — IC50 (ATP luminescence; 48 h): 103 µg/mL
COc1c2c(cc3c1OCO3)[C@]13C=C[C@H](OC)C[C@H]1N(C2)C[C@H]3OC(=O)c1cccc(C)c1 — IC50 (WST-1; 48 h): > 10 µM
NCCOc1cc(NC(=O)c2cccc(C(=O)Nc3cc(OCCN)c4ccccc4n3)n2)nc2ccccc12 — IC50 (ATP luminescence; 72 h): 1.2 µM
COc1ccc(-c2cc(=O)c3c(OC)cc(C)cc3o2)cc1 — IC50 (MTT; 48 h): 28.4 µM
C#CCOc1ccc(C(=O)c2ccc(-c3cccc(NC(=O)CCc4cccc5c4B(O)OC5)c3)cc2)cc1 — IC50 (ATP luminescence; 72 h): 4.4 µM
O=C(c1ccccc1)c1cc2c(-c3ccccc3)c(O)ccc2o1 — IC50: 35 µM
CCCCCCC#CC#CCCCCCC — IC50 (MTT; 24 h): 36 µg/mL
CC(C)(C)OCC1NC(=O)C(C(=O)NC(C(=O)NC2C(=O)N3C2SC(C)(C)C3C(=O)O)c2ccccc2)=C1O (centres unmarked) — IC50 (ATP luminescence; 48 h): 106 µg/mL
COc1ccc(-c2cc(=O)c3c(OC)cc(C)c(-c4c(C)cc(OC)c5c(=O)cc(-c6ccc(OC)cc6)oc45)c3o2)cc1 — IC50 (MTT; 48 h): 41.4 µM
COc1ccc(OC)c(-c2c(C(=O)c3cc(OC)c(OC)c(OC)c3)sc3ccccc23)c1 — IC50 (MTT; 72 h): > 10 µM
CN(C)CCCOc1cc(NC(=O)c2cccc(C(=O)Nc3cc(OCCCN(C)C)c4ccccc4n3)n2)nc2ccccc12 — IC50 (ATP luminescence; 72 h): 3 µM
COc1ccccc1C(=O)c1cc2c(-c3ccccc3)c(OC)ccc2o1 — IC50: > 50 µM
CC(=O)O[C@H]1C(=O)[C@@]2(C)[C@H]([C@H](OC(=O)c3ccccc3)[C@]3(O)C[C@H](OC(=O)[C@H](O)[C@@H](NC(=O)c4ccccc4)c4ccccc4)C(C)=C1C3(C)C)[C@]1(OC(C)=O)CO[C@@H]1C[C@@H]2O — IC50 (MTT; 72 h): < 2 µM
CC(=O)c1ccc(-c2cccc(NC(=O)CCc3cccc4c3B(O)OC4)c2)cc1 — IC50 (ATP luminescence): 1.27 µM
COc1cc(C)c(-c2c(C)cc(OC)c3c(=O)cc(-c4ccc(C(F)(F)F)cc4)oc23)c2oc(-c3ccc(C(F)(F)F)cc3)cc(=O)c12 — IC50 (MTT; 48 h): > 100 µM
CN(C)CCOc1cc(NC(=O)c2cc(Cl)cc(C(=O)Nc3cc(OCCN(C)C)c4ccccc4n3)n2)nc2ccccc12 — IC50 (ATP luminescence; 72 h): 3.2 µM
COc1cc(OC)c2c(=O)cc(-c3ccc(C(F)(F)F)cc3)oc2c1-c1c(OC)cc(OC)c2c(=O)cc(-c3ccc(C(F)(F)F)cc3)oc12 — IC50 (MTT; 48 h): > 100 µM
Cc1ccc(C#CC#Cc2ccc(C)cc2)cc1 — IC50 (MTT; 24 h): 70.5 µg/mL
COc1cc(OC)c2c(=O)cc(-c3ccccc3)oc2c1-c1c(OC)cc(OC)c2c(=O)cc(-c3ccccc3)oc12 — IC50 (MTT; 48 h): 22.1 µM
NCCOc1cc(NC(=O)c2cc(OCc3ccc(F)cc3)cc(C(=O)Nc3cc(OCCN)c4ccccc4n3)n2)nc2ccccc12 — IC50 (ATP luminescence; 72 h): 9.6 µM
